The source of these data is ChEMBL document CHEMBL3797028, “Novel S1P1 receptor agonists - Part 4: Alkylaminomethyl substituted aryl head groups” (Eur J Med Chem, 2016).

The subject of series [1] is Rattus norvegicus. Kind of series: Change in circulating lymphocyte count in Wistar rat at 10 mg/kg administered as single dose through oral gavage after 24 hrs relative to control. It is filed as functional. Summed up: (§1)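 Male Wistar rats (RccHan:WIST; n = 6) were given a single oral gavage dose of compound in DMSO plus 7.5% succinylated gelatine (final 5% DMSO). Blood lymphocytes were counted just before dosing and at later timepoints. Percent change was calculated per animal relative to the pre-dose value and compared with a vehicle-treated group, reported as the mean. A ±15% change was treated as baseline, and a reduction of about 60% or more as maximal.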

The next series deals with Plasma. Nature of the series: Plasma concentration in Wistar rat at 1 mg/kg administered as single dose through oral gavage after 72 hrs by LC-MS/MS analysis. It is filed as ADME, organism-based. The settings on record: in vivo, BLD = below limit of detection. Summed up:
(§2)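 Single oral gavage dose to male Wistar rats in DMSO/7.5% succinylated gelatine (final 5% DMSO). Blood was drawn into EDTA at the lymphocyte-count timepoints. Plasma was prepared at 3000 g for 10 min at 4 °C and analysed by LC-MS/MS after protein precipitation.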

Series [2] concerns the target Sphingosine 1-phosphate receptor 5 (Homo sapiens, UniProt Q9H228). Nature of the series: Agonist activity at S1PR5 (unknown origin).
A short description of series [3]: Plasma concentration in Wistar rat at 10 mg/kg administered as single dose through oral gavage after 96 hrs by LC-MS/MS analysis. It is filed as ADME, organism-based. Summed up: as §2
For series [4], the system named is Rattus norvegicus. Nature of the series: Change in circulating lymphocyte count in Wistar rat at 1 mg/kg administered as single dose through oral gavage after 24 hrs relative to control. It is filed as functional. Summed up:
as §1

The test system of another series is Liver microsome. Nature of the series: Unbound fraction corrected apparent intrinsic clearance in Wistar rat liver microsomes at 1 uM after 2.5 to 15 mins by LC-MS/MS analysis in presence of NADPH. It is filed as ADME. Summed up: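 Apparent CLint was measured by microsomal substrate depletion: 1 uM start, 0.5 mg/mL rat liver microsomes, pH 7.4, 37 °C, NADPH-regenerating system, sampling 0–15 min, LC-MS/MS. It was then divided by the unbound microsomal fraction, which was determined by rapid equilibrium dialysis of 1 mg/mL microsomes for 6 h at 37 °C.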
Background: Liver microsomes are vesicles of endoplasmic reticulum, rich in cytochrome P450 enzymes.

Series [5] in a line: Plasma concentration in Wistar rat at 3 mg/kg administered as single dose through oral gavage after 6 hrs by LC-MS/MS analysis. It is filed as ADME, organism-based. Summed up:
as §2

Series [6] concerns the target T1, Sphingosine 1-phosphate receptor 4 (Homo sapiens, UniProt O95977).
T1 sequence (O95977 whole entry): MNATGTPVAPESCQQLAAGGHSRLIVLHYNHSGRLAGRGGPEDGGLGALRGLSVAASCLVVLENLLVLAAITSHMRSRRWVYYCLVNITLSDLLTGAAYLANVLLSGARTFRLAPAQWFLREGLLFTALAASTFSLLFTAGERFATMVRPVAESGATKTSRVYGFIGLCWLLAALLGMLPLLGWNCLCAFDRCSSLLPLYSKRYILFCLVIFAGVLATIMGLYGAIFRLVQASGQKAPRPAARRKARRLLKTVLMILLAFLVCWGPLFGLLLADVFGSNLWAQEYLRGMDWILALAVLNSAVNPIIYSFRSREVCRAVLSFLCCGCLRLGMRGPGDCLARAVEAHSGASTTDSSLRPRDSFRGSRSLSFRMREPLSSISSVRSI
Nature of the series: Agonist activity at S1PR4 (unknown origin).

In series [7] the test system is Rattus norvegicus. Kind of series: Change in circulating lymphocyte count in Wistar rat at 10 mg/kg administered as single dose through oral gavage after 6 hrs relative to control. It is filed as functional. Summed up: as §1
The nature of series [8]: Plasma concentration in Wistar rat at 1 mg/kg administered as single dose through oral gavage after 6 hrs by LC-MS/MS analysis. It is filed as ADME, organism-based. Summed up:
as §2

Series [9] in a line: Ratio of total drug level in brain to plasma in Wistar rat at 10 mg/kg administered as single dose through oral gavage after 2 hrs. It is filed as ADME, organism-based. The settings on record: read-out: BPR. Summed up: (§3)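 Male Wistar rats (n = 2 per timepoint) were dosed orally at 10 mg/kg. At 2, 6 and 24 h they were anaesthetised with 5% isoflurane and sacrificed, and blood was taken for plasma. The brain was perfused via the carotid with 10 mL 0.9% NaCl, removed, and homogenised in an equal volume of ice-cold 0.1 M Na-phosphate pH 7.4. Samples were assayed by LC-MS/MS against blank-brain calibration. Brain/plasma ratio was calculated from these values, reported as the mean of 2.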

The target in series [10] is Sphingosine 1-phosphate receptor 1 (Homo sapiens, UniProt P21453). Kind of series: Agonist activity at human recombinant S1PR1 expressed in CHO cell membranes assessed as [35S]GTPgammaS binding preincubated for 30 mins followed by [35S]GTPgammaS addition measured after 1 hr by topcount analysis. (In general: Binding of GTPγS marks nucleotide exchange on a G protein.)

Series [11] in a line: Total plasma concentration in Wistar rat at 10 mg/kg administered as single dose through oral gavage after 6 hrs by LC-MS/MS analysis. It is filed as ADME, organism-based. Summed up: as §3
Series [12] is described as follows: Fraction unbound in Wistar rat liver microsomes incubated for 6 hrs by LC-MS/MS based equilibrium dialysis method. It is filed as ADME. Summed up: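 Rapid equilibrium dialysis was run on a shaker for 6 h at 37 °C. The donor side held rat plasma (pH 7.2–7.6) or 1 mg/mL rat liver microsomes in phosphate buffer pH 7.4. The receiver side held phosphate buffer pH 7.4. Both sides were measured by LC-MS/MS to give free fraction and recovery.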

For series [13], the system named is Rattus norvegicus. Nature of the series: Reduction in circulating lymphocyte count in po dosed Wistar rat administered through gavage after 3 to 96 hrs. It is filed as functional, organism-based. Summed up: as §1
Series [14] in a line: Plasma concentration in Wistar rat at 10 mg/kg administered as single dose through oral gavage after 3 hrs by LC-MS/MS analysis. It is filed as ADME, organism-based. Summed up: as §2
The nature of series [15]: Apparent intrinsic clearance in Wistar rat liver microsomes at 1 uM after 2.5 to 15 mins by LC-MS/MS analysis in presence of NADPH. It is filed as ADME. Conditions: read-out: CLH(app). Summed up: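 Compound at 1 uM starting concentration was depleted by 0.5 mg/mL rat liver microsomes in 100 mM sodium phosphate pH 7.4 at 37 °C, with shaking under air. Reactions were started with an NADPH-regenerating system. Samples were taken at 0, 2.5, 5, 10 and 15 min, quenched in ice-cold methanol and analysed by LC-MS/MS. CLint,app came from first-order decay fitting.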

The test system of series [16] is Rattus norvegicus. Kind of series: Change in circulating lymphocyte count in Wistar rat at 10 mg/kg administered as single dose through oral gavage after 3 hrs relative to control. It is filed as functional. Summed up: as §1
The nature of series [17]: Selectivity ratio of EC50 for human recombinant S1PR3 expressed in CHO cell membranes to EC50 for human recombinant S1PR1 expressed in CHO cell membranes. It is filed as cell-based. Summed up:
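Compound and membranes are pre-incubated 30 min at rt, then incubated 1 h at rt, filtered and counted. EC50 is the concentration giving 50% of S1P-defined specific binding, as the geometric mean of ≥3 independent duplicate runs. Ratio = EC50 S1PR3/EC50 S1PR1.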

The test system of series [18] is Rattus norvegicus. Nature of the series: Change in circulating lymphocyte count in Wistar rat at 3 mg/kg administered as single dose through oral gavage after 3 hrs relative to control. It is filed as functional. Summed up:
as §1

Series [19] can be described thus: Total brain concentration in Wistar rat at 10 mg/kg administered as single dose through oral gavage after 6 hrs by LC-MS/MS analysis. The settings on record: read-out: Drug uptake. It is filed as ADME, organism-based. Summed up: as §3

Sphingosine 1-phosphate receptor 5, sequence (Q9H228 whole entry): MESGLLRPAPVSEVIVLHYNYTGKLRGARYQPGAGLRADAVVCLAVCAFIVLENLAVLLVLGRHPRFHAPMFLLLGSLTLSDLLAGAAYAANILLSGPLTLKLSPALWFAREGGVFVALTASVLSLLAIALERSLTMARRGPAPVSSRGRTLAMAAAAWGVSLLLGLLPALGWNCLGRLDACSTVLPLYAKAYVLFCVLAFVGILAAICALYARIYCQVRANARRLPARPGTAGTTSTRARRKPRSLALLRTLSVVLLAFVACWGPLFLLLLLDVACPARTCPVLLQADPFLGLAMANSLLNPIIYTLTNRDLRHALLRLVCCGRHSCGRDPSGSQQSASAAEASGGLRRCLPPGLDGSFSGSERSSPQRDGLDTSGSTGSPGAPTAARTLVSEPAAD
Sphingosine 1-phosphate receptor 1, sequence (P21453 whole entry): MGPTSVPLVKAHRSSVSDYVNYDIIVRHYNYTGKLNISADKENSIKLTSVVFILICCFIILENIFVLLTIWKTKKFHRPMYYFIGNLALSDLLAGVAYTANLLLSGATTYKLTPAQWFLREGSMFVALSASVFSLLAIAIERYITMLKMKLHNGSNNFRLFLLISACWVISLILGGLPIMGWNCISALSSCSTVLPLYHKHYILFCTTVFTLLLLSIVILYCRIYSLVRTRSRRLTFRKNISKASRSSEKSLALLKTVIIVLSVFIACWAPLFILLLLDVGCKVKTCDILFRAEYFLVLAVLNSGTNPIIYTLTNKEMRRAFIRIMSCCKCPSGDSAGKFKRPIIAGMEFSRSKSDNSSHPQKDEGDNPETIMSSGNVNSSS

As for `CCc1cc(-c2noc(-c3cc(C)c(CN(C)CC(C)C)s3)n2)cc(C)c1OC[C@@H](O)CNC(=O)CO`, the Activity in the series on Rattus norvegicus [1] is -70%; in the series with Rattus norvegicus [4] it was 4%; with Rattus norvegicus [7], -77%; with Rattus norvegicus [13], “Dose-dependent effect”; in the series on Rattus norvegicus [16], -69%; with Rattus norvegicus [18], -59%. For the same molecule, in the series with Plasma, the Cp result is given as “BLD”. Further, the EC50 (commonly the concentration that produces a half-maximal response) is 753 nM in series [2], above 1000 nM in [6] and 0.5 nM in [10]. This molecule gave a concentration at 96 h in series [3] of 0.5 ng/mL. The CL free in the series on Liver microsome amounted to 14000 µL/min/mg. Besides, the concentration at 6 h in series [5] came out at 170 ng/mL; in [8] it was 49 ng/mL; in series [11] it was 622 ng/mL; in series [19], 1030 ng/g. Besides, in series [9], the Kp at 2 h was determined as 0.64. Moreover, the fraction unbound (commonly free concentration divided by total concentration) at 6 h in series [12] stood at 0.002. The concentration at 3 h in series [14] was 722 ng/mL. Moreover, in series [15], the microsomal CLint at 1 µM turned out to be 28 µL/min/mg. In addition, the Ratio EC50 in [17] was 290.
